Active and inactive are the calls of the source.
Experiments:
[1] = Drug metabolism in rat liver microsomes at 1 uM incubated for 1 hr in presence of NADPH by UPLC-MS analysis; assay type: ADME, Microsome; conditions: read-out: Drug metabolism
Outline: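 Liver microsomes, compound 1 µM, 37 °C for 1 h in 50 mM Na/K phosphate pH 7.4, 3 mM MgCl2, NADPH-regenerating system, CYP 0.3 nmol/mL. Aliquots at 0, 10, 20, 40, 60 min quenched with cold acetonitrile, supernatants by UPLC-MS/MS; % parent remaining at end reported. Terfenadine as positive control.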

[2] = target: Sigma non-opioid intracellular receptor 1 (Cavia porcellus, UniProt Q60492); assay type: cell membranes;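 further: radioligand displacement of [3H]-(+)-pentazocine from guinea pig brain cortex membranes, 120 min incubation, bound radioactivity read by scintillation counting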
Mus musculus [3] = test: Antiallodynic activity in CD-1 mouse model of capsaicin-induced mechanical allodynia assessed as increase in paw withdrawal threshold at 32 mg/kg, sc administered 30 mins before capsaicin addition and measured after 15 mins in presence of sigma1 receptor agonist PRE-084 by von-Frey test; assay type: functional, organism-based
Outline: (§1)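 Female CD-1 mice pretreated sc with σ1 agonist PRE-084 (32 mg/kg) 5 min before sc test compound; 30 min later capsaicin 1 µg intraplantar. After 15 min, 0.5 g electronic von Frey stimulus on secondary hyperalgesia area; withdrawal latency averaged over three trials, 50 s cutoff. Effect as % antiallodynia versus HPMC-treated; 6-8 animals, one-way ANOVA plus Bonferroni.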

Sus scrofa = species: Sus scrofa; conditions: at 1 µM
[4] = Stability of compound in phosphate buffer at pH 7.4 after 24 hrs by HPLC analysis; assay type: physicochemical; conditions: pH 7.4, 24 h
Outline: (§2)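 Compound (25 μL of 10 mM DMSO stock) added to 1 mL aqueous buffered solution, pH 2 or pH 7.4, stirred 24 h at room temperature, analyzed by HPLC-MS; deemed stable if peak area remained 95–105%.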

[5] = target: T1, Sigma intracellular receptor 2 (Rattus norvegicus, UniProt Q5U3Y7); test: Displacement of [3H]-di-o-tolylguanidine from sigma2 receptor in rat liver membranes incubated for 120 mins by scintillation counting method; assay type: cell membranes
T1 sequence (Q5U3Y7 whole entry): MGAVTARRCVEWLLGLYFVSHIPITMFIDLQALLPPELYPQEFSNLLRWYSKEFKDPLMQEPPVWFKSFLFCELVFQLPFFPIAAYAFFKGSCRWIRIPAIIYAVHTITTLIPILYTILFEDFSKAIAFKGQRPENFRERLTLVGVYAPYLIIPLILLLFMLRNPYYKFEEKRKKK

[6] = Stability of compound in aqueous HCl solution at pH 2 after 24 hrs by HPLC analysis; assay type: physicochemical; conditions: buffer, pH 2, 24 h; outline: as §2
[7] = target: Sodium-dependent serotonin transporter (Homo sapiens) (UniProt P31645); test: Displacement of [3H]imipramine from human serotonin transporter at 1 uM after 30 mins by scintillation counting method relative to control
Outline: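 Human SERT-enriched membranes (3.5 μg) incubated 30 min at 27 °C with 3 nM [3H]imipramine in Tris-HCl/120 mM NaCl/5 mM KCl pH 7.4, 0.1% DMSO; 200 μM imipramine for nonspecific binding. Compound at 1 μM; displacement after filtration.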

[8] = Selectivity ratio of Ki for GluN2B/GluN1a (unknown origin) expressed in mouse L(tk-) cell membranes to Ki for sigma1 receptor in guinea pig brain cortex membranes; assay type: cell-based
[9] = target: 5-hydroxytryptamine receptor 1A (Homo sapiens) (UniProt P08908); test: Displacement of [3H]8-OH-DPAT from human 5HT1A receptor at 1 uM incubated for 2 hrs scintillation counting method relative to control
Outline: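 Human 5-HT1A-enriched membranes (10 μg), 2 nM [3H]-8-OH-DPAT, 50 mM Tris-HCl/5 mM MgCl2 pH 7.4, 0.1% DMSO final, 2 h at 37 °C; 10 μM 5-HT for nonspecific binding. Compound at 1 μM; radioligand displacement read after GF/C filtration.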

[10] = target: Kappa-type opioid receptor (Homo sapiens, UniProt P41145); test: Inhibition of KOR (unknown origin)
[11] = target: Delta-type opioid receptor (Homo sapiens, UniProt P41143); test: Inhibition of DOR (unknown origin)
[12] = Displacement of [3H] ifenprodil from GluN2B/GluN1a (unknown origin) expressed in mouse L(tk-) cell membranes incubated for 120 mins by scintillation counting method; design: species or system Homo sapiens
Outline: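 Membranes from mouse L(tk-) cells co-transfected with dexamethasone-inducible GluN1a/GluN2B (1:5), induced 24 h with 4 μM dexamethasone plus 4 μM ketamine.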

[13] = target: Histamine H1 receptor (Homo sapiens) (UniProt P35367); test: Displacement of [3H]pyrilamine from human recombinant histamine H1 receptor at 1 uM after 90 mins by scintillation counting method relative to control
Outline: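 Human H1 receptor-enriched membranes (25 μg) with 2.4 nM [3H]pyrilamine in Na+/K+ phosphate buffer pH 7.4, 0.1% DMSO, 90 min, 25 °C; 10 μM triprolidine for nonspecific binding. Single 1 μM test concentration; filtration-based readout of displacement.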

Mu-type opioid receptor = Mu-type opioid receptor (Homo sapiens, UniProt P35372); test: Agonist activity at MOR (unknown origin) by cAMP assay; assay type: functional
[14] = target: Sodium-dependent noradrenaline transporter (Homo sapiens) (UniProt P23975); test: Displacement of [3H]nisoxetine from recombinant human norepinephrine transporter at 1 uM after 60 mins by scintillation counting method relative to control
Outline: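 Human NET-enriched membranes (1 μg), 5 nM [3H]nisoxetine in 50 mM Tris-HCl, 120 mM NaCl, 5 mM KCl, pH 7.4, 1% DMSO final; 60 min at 4 °C; 10 μM desipramine for nonspecific binding. Single 1 μM compound; filtration, displacement of radioligand.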

Mus musculus [15] = test: Antiallodynic activity in CD-1 mouse model of capsaicin-induced mechanical allodynia assessed as increase in paw withdrawal threshold at 16 mg/kg, sc administered 30 mins before capsaicin addition and measured after 15 mins in presence of sigma1 receptor agonist PRE-084 by von-Frey test; assay type: functional, organism-based; outline: as §1
HepG2 = test: Cytotoxicity against human HepG2 assessed as reduction in cell viability at 1 to 100 uM after 20 hrs by MTT assay; assay type: cell-based; conditions: hepg2, 20 h
Outline: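 HepG2 cells, 3 x 10^4/well, grown 24 h in MEM/10% FBS, then exposed 20 h in serum-free medium to compound at 1, 10, 100 µM (from DMSO solutions). MTT 0.5 mg/mL for 4 h, formazan dissolved in DMSO, OD 550 nm. IC50 taken as lowest concentration giving ≥50% cytotoxicity versus untreated cells; duplicates in two assays (n = 4).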

Mus musculus [16] = test: Antiallodynic activity in CD-1 mouse model of capsaicin-induced mechanical allodynia assessed as increase in paw withdrawal threshold at 8 mg/kg, sc administered 30 mins before capsaicin addition and measured after 15 mins by von-Frey test; assay type: functional, organism-based
Outline: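 Female CD-1 mice given compound or HPMC vehicle sc 30 min before intraplantar capsaicin (1 µg in 20 µL, 1% DMSO). 15 min later, electronic von Frey punctate stimulus (0.5 g) at least 5 mm from injection site; paw withdrawal latency, three trials 30 s apart, 50 s cutoff. % antiallodynic effect = [(LTD−LTS)/(CT−LTS)]×100; 6-8 mice per group, ANOVA with Bonferroni.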

Sequence of Sodium-dependent noradrenaline transporter (Homo sapiens) (P23975 whole entry): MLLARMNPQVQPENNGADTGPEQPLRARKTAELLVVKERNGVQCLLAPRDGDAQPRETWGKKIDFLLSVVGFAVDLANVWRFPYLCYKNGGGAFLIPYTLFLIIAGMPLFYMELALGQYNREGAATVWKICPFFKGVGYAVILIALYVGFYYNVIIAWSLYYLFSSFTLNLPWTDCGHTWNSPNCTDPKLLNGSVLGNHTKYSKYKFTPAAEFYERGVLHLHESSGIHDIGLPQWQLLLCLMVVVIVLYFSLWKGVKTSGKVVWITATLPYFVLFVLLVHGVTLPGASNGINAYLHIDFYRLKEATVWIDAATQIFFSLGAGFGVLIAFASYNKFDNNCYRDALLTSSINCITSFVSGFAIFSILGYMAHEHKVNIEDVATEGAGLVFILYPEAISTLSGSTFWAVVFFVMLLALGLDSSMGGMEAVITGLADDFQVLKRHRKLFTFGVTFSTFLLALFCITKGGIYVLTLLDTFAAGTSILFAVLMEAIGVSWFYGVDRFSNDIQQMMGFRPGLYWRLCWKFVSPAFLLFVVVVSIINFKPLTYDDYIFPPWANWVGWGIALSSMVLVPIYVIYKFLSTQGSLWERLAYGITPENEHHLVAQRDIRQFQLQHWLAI
Sequence of Histamine H1 receptor (Homo sapiens) (P35367 whole entry): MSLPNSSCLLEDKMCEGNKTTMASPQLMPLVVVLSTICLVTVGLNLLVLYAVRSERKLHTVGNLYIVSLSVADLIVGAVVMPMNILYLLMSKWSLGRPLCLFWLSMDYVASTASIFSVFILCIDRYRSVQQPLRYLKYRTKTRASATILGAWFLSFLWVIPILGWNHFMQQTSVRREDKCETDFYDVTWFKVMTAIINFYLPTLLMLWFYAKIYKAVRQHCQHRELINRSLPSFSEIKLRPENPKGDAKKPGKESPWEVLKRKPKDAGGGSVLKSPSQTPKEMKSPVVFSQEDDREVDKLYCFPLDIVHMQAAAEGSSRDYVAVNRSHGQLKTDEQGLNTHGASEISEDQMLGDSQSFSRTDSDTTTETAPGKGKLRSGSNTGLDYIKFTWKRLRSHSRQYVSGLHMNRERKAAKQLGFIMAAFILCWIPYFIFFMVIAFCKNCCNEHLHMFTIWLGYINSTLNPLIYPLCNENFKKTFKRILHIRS
Sequence of Kappa-type opioid receptor (P41145 whole entry): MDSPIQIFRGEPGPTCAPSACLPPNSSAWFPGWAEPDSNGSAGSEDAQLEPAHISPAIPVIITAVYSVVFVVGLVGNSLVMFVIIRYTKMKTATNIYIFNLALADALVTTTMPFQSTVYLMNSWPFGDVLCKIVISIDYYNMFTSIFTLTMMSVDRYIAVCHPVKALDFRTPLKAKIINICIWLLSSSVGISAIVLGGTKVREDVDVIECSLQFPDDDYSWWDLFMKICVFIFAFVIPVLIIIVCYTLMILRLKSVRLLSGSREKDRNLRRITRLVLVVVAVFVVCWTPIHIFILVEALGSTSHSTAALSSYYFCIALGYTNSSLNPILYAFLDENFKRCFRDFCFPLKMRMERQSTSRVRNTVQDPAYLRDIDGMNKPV
Sequence of Delta-type opioid receptor (P41143 whole entry): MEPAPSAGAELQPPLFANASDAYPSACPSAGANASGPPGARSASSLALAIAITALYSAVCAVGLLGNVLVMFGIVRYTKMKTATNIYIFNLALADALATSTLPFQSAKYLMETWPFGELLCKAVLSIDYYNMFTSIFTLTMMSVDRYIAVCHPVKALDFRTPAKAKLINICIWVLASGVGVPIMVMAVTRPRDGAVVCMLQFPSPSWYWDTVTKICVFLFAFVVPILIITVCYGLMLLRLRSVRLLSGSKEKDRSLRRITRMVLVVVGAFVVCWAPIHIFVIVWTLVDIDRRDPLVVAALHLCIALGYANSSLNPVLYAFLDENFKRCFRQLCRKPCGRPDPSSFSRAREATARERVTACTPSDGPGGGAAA
Sequence of Mu-type opioid receptor (P35372 whole entry): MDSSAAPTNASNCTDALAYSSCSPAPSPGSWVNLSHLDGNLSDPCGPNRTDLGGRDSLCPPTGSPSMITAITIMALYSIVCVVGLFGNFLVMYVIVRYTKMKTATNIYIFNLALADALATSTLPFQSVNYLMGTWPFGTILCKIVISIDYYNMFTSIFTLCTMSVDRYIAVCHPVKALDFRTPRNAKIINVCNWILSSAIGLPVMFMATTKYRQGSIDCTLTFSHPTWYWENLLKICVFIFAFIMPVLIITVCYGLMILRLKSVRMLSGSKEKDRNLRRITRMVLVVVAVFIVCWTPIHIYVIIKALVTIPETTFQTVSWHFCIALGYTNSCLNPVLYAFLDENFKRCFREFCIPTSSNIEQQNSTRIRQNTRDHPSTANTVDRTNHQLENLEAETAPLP
Sequence of Sodium-dependent serotonin transporter (Homo sapiens) (P31645 whole entry, looked up): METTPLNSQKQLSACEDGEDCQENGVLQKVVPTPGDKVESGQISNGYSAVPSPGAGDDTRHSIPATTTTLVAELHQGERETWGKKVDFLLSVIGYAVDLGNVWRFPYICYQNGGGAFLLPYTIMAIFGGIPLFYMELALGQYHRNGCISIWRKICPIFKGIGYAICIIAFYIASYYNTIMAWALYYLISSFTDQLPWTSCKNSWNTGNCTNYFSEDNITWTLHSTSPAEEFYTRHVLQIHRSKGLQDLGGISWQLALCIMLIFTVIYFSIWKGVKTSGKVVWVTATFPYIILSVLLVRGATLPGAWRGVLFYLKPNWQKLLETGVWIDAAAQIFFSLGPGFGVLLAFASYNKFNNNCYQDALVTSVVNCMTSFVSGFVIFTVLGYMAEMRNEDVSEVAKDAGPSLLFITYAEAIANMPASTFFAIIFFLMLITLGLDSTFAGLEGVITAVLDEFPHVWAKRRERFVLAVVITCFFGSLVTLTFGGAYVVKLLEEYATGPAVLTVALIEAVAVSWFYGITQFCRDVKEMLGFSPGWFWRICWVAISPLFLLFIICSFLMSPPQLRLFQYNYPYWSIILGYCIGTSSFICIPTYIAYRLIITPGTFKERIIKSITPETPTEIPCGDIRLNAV
Sequence of 5-hydroxytryptamine receptor 1A (Homo sapiens) (P08908 whole entry): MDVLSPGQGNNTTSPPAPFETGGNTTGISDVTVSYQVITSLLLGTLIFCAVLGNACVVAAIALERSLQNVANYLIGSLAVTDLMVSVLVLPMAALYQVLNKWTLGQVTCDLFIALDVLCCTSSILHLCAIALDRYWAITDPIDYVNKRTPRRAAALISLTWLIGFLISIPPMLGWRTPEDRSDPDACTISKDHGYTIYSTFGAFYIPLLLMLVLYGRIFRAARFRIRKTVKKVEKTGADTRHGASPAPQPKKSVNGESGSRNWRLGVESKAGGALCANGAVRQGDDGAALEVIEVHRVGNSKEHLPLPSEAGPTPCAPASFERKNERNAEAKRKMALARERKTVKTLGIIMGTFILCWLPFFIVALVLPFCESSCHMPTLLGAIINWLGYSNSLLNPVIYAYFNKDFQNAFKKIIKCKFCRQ
Sequence of Sigma non-opioid intracellular receptor 1 (Q60492 whole entry): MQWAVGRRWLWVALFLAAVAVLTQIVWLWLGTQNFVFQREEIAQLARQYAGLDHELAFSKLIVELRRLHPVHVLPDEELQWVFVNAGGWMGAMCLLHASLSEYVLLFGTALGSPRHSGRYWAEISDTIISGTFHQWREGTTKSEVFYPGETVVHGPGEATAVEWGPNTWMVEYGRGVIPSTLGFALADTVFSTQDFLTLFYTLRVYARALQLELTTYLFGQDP

## COc1ccc2c(c1)CCN(CCC(F)Cc1ccccc1)CC2 (centres undefined)
[1]
  metabolised at 1 h, 1 µM: 100%
[2]
  Ki: 0.0066 µM
Mus musculus [3]
  Activity: Active
Sus scrofa
  inhibition: 21%
[4]
  Stability: Stable
[5]
  Ki: 0.115 µM
[6]
  Stability: Stable
[7]
  inhibition: < 50%
[8]
  Ratio Ki: < 18
[9]
  inhibition: 70%
[10]
  Ki: > 1 µM
[11]
  Ki: > 1 µM
[12]
  Ki: 0.12 µM
[13]
  inhibition: < 50%
Mu-type opioid receptor
  EC50: > 10 µM
[14]
  inhibition: < 50%
Mus musculus [15]
  Activity: inactive
HepG2
  Activity: Toxic
Mus musculus [16]
  Activity: Active

Source: ChEMBL document CHEMBL4393719, “Tetrahydro-3-benzazepines with fluorinated side chains as NMDA and σ1 receptor antagonists: Synthesis, receptor affinity, selectivity and antiallodynic activity” (Eur J Med Chem, 2019)
